The values that follow come from ChEMBL document CHEMBL1127484, “5-Aryl-3-(alkylthio)-4H-1,2,4-triazoles as selective antagonists of strychnine-induced convulsions and potential antispastic agents” (J Med Chem, 1994).

The test system of data set [1] is Mus musculus. As to the kind of experiment: Effective dose required for antagonist activity against pentylenetetrazole-induced seizures in mice when administered intraperitoneally; Range is 50-100. It counts as functional. The following applies: ip. In short, it runs like this:
(§1)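 CD-1 male mice (18–26 g), groups of 5 or 10, housed individually, dosed ip in distilled H2O or H2O/Tween 80. Convulsant given 30 min later. Strychnine sulfate 2.7 mg/kg ip: protection = no tonic extension >15 min. MES 50 mA, 0.2 s, corneal: no tonic hind-limb extension. PTZ 60 mg/kg iv: no clonic seizures for 2 min. MPA 100 mg/kg iv: no seizures for 5 min. ED50 by quantal analysis from ≥4 doses, ≥10 mice each.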

The nature of data set [2]: Dose encompassing the 50% lethal effect was recorded when administered intraperitoneally in mice. Type of data set: ADME, organism-based. To be noted: mouse, in vivo, ip. In short, it runs like this:
(§2)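 Deaths were recorded over the 7 days after dosing. The estimated LD50 was taken as the dose range spanning 50% lethality.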

In data set [3] the test system is Mus musculus. Kind of data set: Effective dose required for antagonist activity against maximal electroshock induced seizures in mice when administered intraperitoneally. Type of data set: functional. To be noted: ip. In short, it runs like this:
as §1
On the technique in general: Protection in the maximal electroshock model is a classic sign of anticonvulsant action.

In data set [4] the test system is Mus musculus. As to the kind of experiment: Effective dose required for antagonist activity against 3-mercaptopropionic-acid-induced seizures in mice when administered intraperitoneally; Range is 100-200. To be noted: ip. Type of data set: functional. Summed up:
as §1

For data set [5], the system named is Mus musculus. As to the kind of experiment: Effective dose required for antagonist activity against strychnine induced seizures in mice when administered intraperitoneally. Type of data set: functional. To be noted: ip. Summed up: as §1
Data set [6] in a line: Dose encompassing the 50% lethal effect was recorded when administered intraperitoneally in mice; Range is 400-800. Type of data set: ADME, organism-based. The following applies: mouse, in vivo, ip. Summed up:
as §2

For data set [7], the system named is Mus musculus. As to the kind of experiment: Effective dose required for antagonist activity against pentylenetetrazole-induced seizures in mice when administered intraperitoneally. To be noted: ip. It counts as functional. Summed up: as §1
Data set [8] has as its system Mus musculus. Kind of data set: Effective dose required for antagonist activity against 3-mercaptopropionic-acid induced seizures in mice when administered intraperitoneally. It counts as functional. To be noted: ip. In short, it runs like this: as §1
Data set [9] concerns Mus musculus. As to the kind of experiment: Effective dose required for antagonist activity against strychnine induced seizures in mice when administered intraperitoneally; Range is 50-100. Type of data set: functional. To be noted: ip. Summed up: as §1
Data set [10] concerns Mus musculus. Kind of data set: Effective dose required for antagonist activity against maximal electroshock induced seizures in mice when administered intraperitoneally; Range is 100-200. The following applies: ip. Type of data set: functional. Summed up:
as §1

In data set [11] the test system is Mus musculus. As to the kind of experiment: Effective dose required for antagonist activity against pentylenetetrazole-induced seizures in mice when administered intraperitoneally; Range is 25-50. To be noted: ip. It counts as functional. In short, it runs like this: as §1
In data set [12] the test system is Mus musculus. Kind of data set: Effective dose required for antagonist activity against pentylenetetrazole-induced seizures in mice when administered intraperitoneally; Range is 100-200. It counts as functional. To be noted: ip. In short, it runs like this:
as §1

The test system of data set [13] is Mus musculus. As to the kind of experiment: Effective dose required for antagonist activity against pentylenetetrazole-induced seizures in mice when administered intraperitoneally; 100-200. It counts as functional. The following applies: ip. In short, it runs like this:
as §1

A short description of data set [14]: Dose encompassing the 50% lethal effect was recorded when administered intraperitoneally in mice; 400-800. It counts as ADME, organism-based. To be noted: mouse, in vivo, ip. In short, it runs like this: as §2
For data set [15], the system named is Mus musculus. Kind of data set: Effective dose required for antagonist activity against maximal electroshock induced seizures in mice when administered intraperitoneally; Range is 50-100. It counts as functional. The following applies: ip. In short, it runs like this: as §1

A word on the ED50: it is the dose that gives a 50% effect, or the effect in half of the subjects. The low end stands for greater potency, the high end for weaker potency. The LD50 is the dose expected to kill half of the subjects tested. Lower therefore signals greater toxicity.

In the case of `CCS(=O)(=O)c1nnc(-c2ccccc2)n1C`, the ED50 in the data set on Mus musculus [1] is 100 mg/kg; with Mus musculus [3], greater than 200 mg/kg; in the data set on Mus musculus [4], 200 mg/kg. The molecule also gave an LD50 in [2] greater than 800 mg/kg.

With `Cn1c(-c2ccccc2)nnc1[S+](C)[O-]` (stereo not given), the ED50 was 18.6 mg/kg in the data set with Mus musculus [5], greater than 100 mg/kg with Mus musculus [7], greater than 100 mg/kg in the data set on Mus musculus [8] and greater than 100 mg/kg in the data set on Mus musculus [3]. Also, the LD50 in [6] was 800 mg/kg.

Consider `COc1ccc(-c2nnc([S+](C)[O-])n2C)cc1` (stereo not given), for which, in data set [6], the LD50 stood at 800 mg/kg. The ED50 was greater than 100 mg/kg in the data set on Mus musculus [7], greater than 100 mg/kg in the data set on Mus musculus [8], greater than 100 mg/kg with Mus musculus [3] and 100 mg/kg with Mus musculus [9].

Consider `CCn1c(SC)nnc1-c1ccccc1F`, for which the ED50 with Mus musculus [10] is 200 mg/kg; in the data set on Mus musculus [5] it was 75 mg/kg; with Mus musculus [11] it was 50 mg/kg; in the data set on Mus musculus [4], 200 mg/kg. The molecule further registered an LD50 in data set [2] greater than 800 mg/kg.

On to `CSc1nnc(-c2ccccc2F)n1C`, for which the ED50 with Mus musculus [5] is 8.8 mg/kg; in the data set on Mus musculus [7] it was 61.3 mg/kg; in the data set on Mus musculus [3], greater than 200 mg/kg. The LD50 in data set [6] came out at 800 mg/kg.

With `CSc1nc(-c2ccccc2)nn1C`, the ED50 in the data set with Mus musculus [10] is 200 mg/kg; in the data set on Mus musculus [1] it was 100 mg/kg; in the data set on Mus musculus [5] it was greater than 200 mg/kg; in the data set on Mus musculus [8] it was greater than 200 mg/kg. Moreover, the LD50 in data set [2] was greater than 800 mg/kg.

Take `Cn1nc(-c2cccc(F)c2)nc1S(C)(=O)=O`: the ED50 with Mus musculus [5], in the data set with Mus musculus [7], in the data set on Mus musculus [8] and with Mus musculus [3] was greater than 100 mg/kg in each case. In [6], this molecule returned an LD50 of 800 mg/kg.

As to `CC[S+]([O-])c1nnc(-c2ccccc2)n1C` (stereo not given), the ED50 in the data set with Mus musculus [12] was 200 mg/kg; in the data set with Mus musculus [8], greater than 200 mg/kg; in the data set with Mus musculus [3] it was greater than 200 mg/kg. In data set [2], this molecule returned a median lethal dose (LD50) greater than 800 mg/kg.

In the case of `CCCC(CCC)C(=O)O` [VALPROIC ACID], the ED50 was 200 mg/kg in the data set with Mus musculus [12], greater than 200 mg/kg in the data set with Mus musculus [5] and greater than 200 mg/kg in the data set on Mus musculus [3].

`Cn1c(-c2ccccc2F)nnc1S(C)(=O)=O`: the ED50 in the data set on Mus musculus [5] was 17.6 mg/kg; in the data set with Mus musculus [7] it was greater than 100 mg/kg; with Mus musculus [8], greater than 100 mg/kg; in the data set with Mus musculus [3] it was greater than 100 mg/kg. For the same molecule, the LD50 in [2] was greater than 800 mg/kg.

As to `CCSc1nnc(-c2ccccc2)n1C`, the ED50 in the data set with Mus musculus [13] was 200 mg/kg; with Mus musculus [5], greater than 200 mg/kg; in the data set on Mus musculus [8], greater than 200 mg/kg; in the data set with Mus musculus [3] it was greater than 200 mg/kg. Also, the LD50 in data set [14] amounted to 800 mg/kg.

With `CSc1n[nH]c(-c2ccc(F)cc2)n1`, the ED50 in the data set on Mus musculus [5], with Mus musculus [7], with Mus musculus [8] and in the data set on Mus musculus [3] was greater than 200 mg/kg throughout. In [2], this molecule showed an LD50 greater than 800 mg/kg.

For the molecule `Cn1nc(-c2ccccc2)nc1[S+](C)[O-]` (stereo not given), the ED50 in the data set with Mus musculus [1] is 100 mg/kg; with Mus musculus [5], greater than 200 mg/kg; in the data set on Mus musculus [8] it was greater than 200 mg/kg; in the data set with Mus musculus [15], 100 mg/kg. Further, in data set [6], the LD50 came out at 800 mg/kg.

For the molecule `Cn1nc(-c2ccc(Cl)cc2)nc1S(C)(=O)=O`, the ED50 in the data set with Mus musculus [5], in the data set with Mus musculus [7], in the data set with Mus musculus [8] and with Mus musculus [3] was greater than 200 mg/kg throughout. The LD50 in [2] is greater than 800 mg/kg.
